# Screens deposited in PubChem BioAssay by several laboratories.
# Sampled rows, rich in hits. Any-hit rate of the full collection: about 2.2%.
# PABP FP inh – PABP-poly(A) binding inhibition; calls only at 35 µM; actives 1% (n = 290,000); PABP-poly(A) RNA binding, fluorescence polarization; P11940; AID 2014;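 also: calls also rest on retests at 20 µM and on dose response follow-up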
# Target sequence (P11940 whole entry, looked up): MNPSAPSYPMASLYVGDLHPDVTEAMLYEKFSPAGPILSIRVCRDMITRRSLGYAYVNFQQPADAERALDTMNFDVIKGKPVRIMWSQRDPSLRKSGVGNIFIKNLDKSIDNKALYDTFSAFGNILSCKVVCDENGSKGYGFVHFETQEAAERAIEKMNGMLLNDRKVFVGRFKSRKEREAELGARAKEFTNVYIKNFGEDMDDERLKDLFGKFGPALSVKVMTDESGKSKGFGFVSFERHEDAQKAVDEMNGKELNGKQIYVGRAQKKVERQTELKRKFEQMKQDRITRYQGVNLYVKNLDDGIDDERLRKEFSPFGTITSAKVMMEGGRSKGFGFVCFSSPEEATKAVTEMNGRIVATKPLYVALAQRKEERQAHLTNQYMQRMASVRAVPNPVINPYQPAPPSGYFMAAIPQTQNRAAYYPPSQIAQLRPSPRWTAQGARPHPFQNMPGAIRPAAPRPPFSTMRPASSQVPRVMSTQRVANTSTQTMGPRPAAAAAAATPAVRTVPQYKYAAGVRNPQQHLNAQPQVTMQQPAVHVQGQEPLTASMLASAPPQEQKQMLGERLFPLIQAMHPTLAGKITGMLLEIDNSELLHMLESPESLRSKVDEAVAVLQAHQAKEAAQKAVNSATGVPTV
# eIF4H inh – inhibitors of RNA binding by human eIF4H; actives 0.94% (n = 290,000); inhibition, % at 35 µM; Q15056; eIF4H fluorescence polarization binding assay;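 also: calls also rest on retests at 20 µM and on dose response follow-up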
# VIM-2 inh – inhibitors of Pseudomonas aeruginosa VIM-2 metallo-beta-lactamase; purified VIM-2, nitrocefin hydrolysis, epi-absorbance fluorescence; inhibition, % at 5.6 µM; actives 0.89% (n = 290,000); AID 1527;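 active = inhibition above the mean of all tested compounds plus 3 SD, cutoff set per screening run, cut at about 7.5% in these data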;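 also: red hydrolysis product quenches plate fluorescence so inhibitors raise well fluorescence; 0% = enzyme with DMSO and 100% = DMSO without enzyme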
# IMP-1 inhibitor – blocks Pseudomonas aeruginosa IMP-1 metallo-beta-lactamase; purified IMP-1, nitrocefin hydrolysis, epi-absorbance fluorescence; AID 1556; actives 0.45% (n = 290,000); inhibition, % at 5.6 µM;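 active = inhibition above the mean plus 3 SD of all compounds in the same screening run, cut at about 4.5% in these data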;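 also: 0% = IMP-1 with DMSO and 100% = DMSO wells lacking enzyme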
#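 Material – recombinant IMP-1 enzyme, purified · Amount – IMP-1 0.2 nM before substrate addition · Medium – HEPES buffer pH 7.1 with ZnSO4 and Brij 35 · Timing – 25 °C, 15 min preincubation, 25 min reaction · Measured by – plate fluorescence quenching by hydrolysis product, ex 480/em 530 nm · Read-out – percent enzyme inhibition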
# MLLE-PAM2 inh – inhibitors of microRNA-mediated deadenylation, human PABP1 MLLE binding | P11940 | GST-MLLE / FITC-PAM2 fluorescence polarization | inhibition, % at 20 µM | actives 0.36% (n = 360,000) | AID 588489; in the data active = inhibition above about 35%, passing the limit was not always enough;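 also: plate controls were DMSO wells with GST-MLLE for no effect and wells lacking GST-MLLE protein for full effect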
# Starred values were filed as active, the others as inactive; i = inactive; ? = inconclusive; nt = no result given; + = active, no number. Unless noted, no rule for the calls is given here.
SMILES,PABP FP inh,eIF4H inh,VIM-2 inh,IMP-1 inhibitor,MLLE-PAM2 inh
CC1CCc2c(sc(NC(=O)CCC(=O)O)c2C(=O)NC2CC2)C1 (stereo not drawn),i,-7.9,-0.7,-2.8,39.7*
CC(C)NS(=O)(=O)c1ccc(CCC(=O)NCc2ccncc2)cc1,i,-3.0,-1.2,-2.6,-7.8
CCOC(=O)CSC1=C(C#N)C(c2sccc2C)C(C(C)=O)=C(C)N1 (stereo not drawn),i,-9.3,-3.2,-3.3,-33.6
CCn1c(-c2ccc(C)cc2)n[nH]c1=S,i,-2.0,-2.2,-3.1,-9.0
O=C(COC(=O)c1ccccc1NC(=O)c1ccco1)Nc1ncc(Cl)cc1Cl,i,2.1,-0.5,-2.1,-15.7
CCN(C(=O)CSc1nnc(C2CC2)n1-c1ccccc1)C1CCS(=O)(=O)C1 (stereo not drawn),nt,nt,nt,nt,-11.7
Cn1nc(C(=O)Nc2ccc(S(=O)(=O)Nc3ncccn3)cc2)ccc1=O,i,43.0,0.0,4.1,-31.6
Cc1c(C(=O)C(=O)NCCc2ccc(S(N)(=O)=O)cc2)c2ccccc2n1C,+,93.2*,-1.0,-2.4,-5.5
O=C(NC(=S)Nc1ccccc1Cl)C1CC1,i,2.3,0.7,0.3,40.9*
O=C(CC(CC(=O)c1ccc(Cl)cc1)c1ccccc1C(=O)O)c1ccc(Cl)cc1,i,6.3,11.6*,-3.5,-6.0
O=C(/C=C/c1ccccc1)c1cc(Br)ccc(=O)c1O,+,82.6*,-1.6,-0.2,-69.9
NC(=O)c1ccc(NC(=O)C#Cc2ccccc2)cc1,i,1.4,-2.7,-3.7,-1.8
CN(CC(=O)Nc1ccc(F)c(F)c1F)C(=O)Cc1ccc2c(c1)OCCO2,i,3.8,-1.3,0.4,8.3
CCc1ccc(S(=O)(=O)/N=C2/C=C(Sc3ncn[nH]3)C(=O)c3ccccc32)cc1,i,-2.9,-1.6,-2.8,46.4*
N#CC1=C(N)C2=C(N3CCCCC3)CCCC2C1(C#N)C#N (stereo not drawn),+,109.6*,-4.8,-3.3,38.5*
COc1ccc(Nc2nc(N)nc(CSc3nnc(N)s3)n2)cc1,i,4.9,-3.9,-4.6,1.5
COc1cc(O)c(C(C)=O)c(CC(=O)O)c1,+,96.2*,nt,nt,1.9
Cc1ccccc1C(=O)N1CCC(C(=O)Nc2ccc3c(c2)OCO3)CC1,i,-5.3,-3.7,-2.8,-1.3
CCCn1c(N2CCN(Cc3ccc(Cl)cc3)CC2)nc2ccccc21,i,-4.1,-1.8,-0.2,4.0
O=C(Nc1scc(-c2cccs2)c1C(=O)O)c1cccs1,i,-0.2,2.7,15.3*,21.3
O=C(Nc1ccccc1OC(F)F)c1cc2c(s1)CCC2,i,83.7*,-3.1,-2.4,1.4
CCCN(CC(=O)Nc1ccccc1C)C(=O)Cc1c(C)nc2ccccc2c1C,nt,nt,nt,nt,4.0
O=C(N/N=C/c1ccncc1)c1cccc(S(=O)(=O)Nc2ccc(Cl)cc2)c1,i,69.6*,1.1,-0.4,10.0
CCN(CC)c1cccc(OC2=NS(=O)(=O)c3ccccc32)c1,i,57.7*,-0.2,1.1,-16.2
Fc1ccc(Br)cc1C1C=C(c2cccnc2)Nc2ncnn21 (stereo not drawn),i,4.8,-1.8,-1.9,47.8*
SMILES,PABP FP inh,eIF4H inh,VIM-2 inh,IMP-1 inhibitor,MLLE-PAM2 inh
NS(=O)(=O)c1ccc(NC(=O)c2ccc(-c3ccccc3)cc2)cc1,i,60.5,-2.6,-0.8,4.7
O=C(N=Nc1c(O)n(Cc2ccccc2)c2ccccc12)c1ccncc1,i,-10.0,11.0*,0.1,10.2
CCCCn1c(-c2ccc([N+](=O)[O-])cc2)n[nH]c1=S,i,-0.3,12.6*,-1.8,-26.1
CCOC(=O)CNc1nc(OCC#N)nc(N2CCOCC2)n1,i,-9.9,-1.6,20.0*,-7.1
Cc1ccc(NC(=O)CN2C(=O)S/C(=C\c3ccc(-c4cccc(C(=O)O)c4C)o3)C2=O)cc1C,i,67.5*,-4.1,-1.4,1.8
O=C1NN(c2ccccc2)C(=O)/C1=C\c1ccc(-c2cc([N+](=O)[O-])ccc2O)o1,+,92.0*,-6.5,-4.6,-16.1
Cc1cc2cc(CNC(=O)Nc3ccccc3)ccc2n1C,i,10.7,-0.7,-6.5,62.9*
Cc1nn(Cc2ccc([N+](=O)[O-])cc2)c(=O)n1-c1c(F)cccc1F,i,4.6,1.4,0.1,5.3
COc1ncc(-c2ccc3c(c2)S(=O)(=O)c2cccc(C(=O)O)c2C3=O)cn1,nt,nt,nt,nt,5.3
CCN1CCCC1CN(Cc1cc2ccc(C)cc2[nH]c1=O)C(=S)Nc1ccc(F)cc1 (stereo not drawn),i,-9.5,10.3*,-0.2,-66.8
CCc1c(C)nc2ncnn2c1Nc1ccc(C)cc1,i,0.9,-0.6,-4.6,9.2
O=c1cc(O)n(-c2ccccc2F)c(=S)[nH]1,+,45.8*,-3.8,-0.7,-2.0
Fc1ccc(-[n+]2nc(Nc3ccccc3)sc2-c2cccc(Cl)c2Cl)cc1,i,-7.8,-4.6,-3.2,50.0*
Cc1ccc2nc(CSc3nnc(Nc4ccccc4F)s3)cc(=O)n2c1,+,69.7*,-3.7,-3.2,-8.4
CCn1c(=O)c2cc(C(=O)N3CCN(C)CC3)sc2c2ccccc21,i,-5.5,9.0*,-2.4,-1.2
c1ccc2c3c([nH]c2c1)C1(CCCCC1)NCC3,i,2.0,0.1,-1.2,3.8
CCC(=O)N1CCC1(C)C(=O)NCc1ccc(SC)cc1 (stereo not drawn),nt,nt,nt,nt,11.7
CCN1/C(=C/C(C)=O)Sc2ccc(OC)cc21,i,7.8,-3.9,-4.8,38.2
COc1ccc(C(=O)Nn2cnnc2)cc1OC,+,88.7*,-2.4,-1.5,0.8
CCOc1ccccc1C(=O)N/N=C/c1coc2ccc(C)cc2c1=O,i,-11.3,-2.5,10.2*,23.4
Cc1cccc(-n2c(-c3csc4ccccc34)n[nH]c2=S)c1,i,-4.2,-2.6,-3.3,-40.6
CC1=NNC(=O)C1CC(=O)N/N=C/c1ccc(C)o1 (stereo not drawn),i,-4.2,-2.0,-1.3,-1.7
O=C(COC(=O)c1ccccc1O)Nc1ncc(Cl)cc1Cl,+,73.6,-1.5,-3.3,-0.1
O=C(COC(=O)c1ccc(N2CCCC2=O)cc1)c1ccccc1,i,-0.1,-2.1,-3.5,7.1
O=C(Nc1ccccc1N1CCN(C(=O)c2ccccc2)CC1)c1ccc(Cl)cc1,i,4.5,0.0,-3.3,10.6
CCOc1ccc(-c2csc(NNC3=NCCCCC3)n2)cc1,i,15.0,-1.7,-1.8,37.1*
CCCCNc1nc2c(c(=O)n(Cc3ccccc3)c(=O)n2C)n1C,i,6.9,-1.0,-5.8,7.2
Cc1ccc(C(=O)/C=C/c2c[nH]c3ccccc23)cc1,i,-7.9,-0.3,-3.5,-7.9
Cc1ccccc1-n1c(O)cc(=O)[nH]c1=S,i,52.9*,0.1,1.2,19.2
COC(=O)c1[nH]c2ccc(Cl)cc2c1NC(=O)CCN1CCN(C2CCCCC2)CC1,i,-5.4,-1.5,8.0*,-29.8
